Screening data as filed in PubChem BioAssay.
The list is not random: actives were taken first. Their share in the collection is about 3.5%.
rCAG binder: molecules binding r(CAG) RNA repeats; r(CAG) RNA repeat, TO-PRO-1 dye displacement fluorescence; inhibition, % at 3 µM; 370,000 compounds, 1.3% hits;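 active means inhibition above the plate cutoff, the mean of all test compounds on that plate plus 3 SD, cut at about 35% in these data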;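 further: higher means more dye released from RNA so lower well fluorescence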
HTRA1 inh: HTRA1 (human) protease inhibition; Q92743; recombinant HTRA1, FP-rhodamine activity-based probe, fluorescence polarization; inhibition, % at 5.96 µM; 340,000 compounds, 0.5% hits; in the data active means inhibition above about 36%
TCR-CD3 inh: blocks the human TCR-CD3 interaction | AID 651800 | TAMRA-labeled TCR probe fluorescence, biochemical | inhibition, % at 9.4 µM | 360,000 compounds, 0.37% hits; in the data active means inhibition above about 19%;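 further: recombinant mutant TCR 2C K166C tagged with TAMRA read by polarization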
SIAE inh: inhibitors of human sialic acid acetylesterase SIAE; Q9HAT2; SIAE FP-Rh probe binding, fluorescence polarization; inhibition, % at 9.66 µM; 370,000 compounds, 0.69% hits; AID 1053197;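 active means inhibition above a cutoff: mean of compounds within the control limits plus 3 SD of those, cut at about 17% in these data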
mABHD4 FP: ABHD4 (mouse) inhibition, primary FP screen. Q8VD66. purified mABHD4, FP-Rh probe fluorescence polarization. inhibition, % at 8.92 µM. 370,000 compounds, 0.54% hits;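 active means inhibition exceeding the mean over every tested compound plus 3 SD, cut at about 30% in these data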
Target sequence (Q8VD66 whole entry, looked up): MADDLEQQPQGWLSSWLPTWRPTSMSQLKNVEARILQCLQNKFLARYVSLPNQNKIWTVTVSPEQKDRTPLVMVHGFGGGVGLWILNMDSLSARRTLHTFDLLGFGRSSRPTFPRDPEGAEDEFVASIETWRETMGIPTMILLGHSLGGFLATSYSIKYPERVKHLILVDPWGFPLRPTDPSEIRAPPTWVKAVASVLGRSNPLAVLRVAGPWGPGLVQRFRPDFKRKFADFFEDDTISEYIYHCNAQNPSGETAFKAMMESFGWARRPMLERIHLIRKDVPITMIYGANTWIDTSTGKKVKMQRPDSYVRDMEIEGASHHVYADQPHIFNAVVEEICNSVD
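Doses – 8.92 µM, single dose · Material – wild-type mouse ABHD4 protein · Replication – single well per compound (singlicate) · Measure – percent inhibition of probe binding, normalized to plate controls · Schedule – 45 min compound pre-incubation plus 60 min probe step, 25 °C · Detection – fluorescence polarization with parallel and perpendicular emission, 525/598 nm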
PRMT1 inh: blocks human protein arginine methyltransferase 1; Q99873; recombinant PRMT1, activity-based probe fluorescence polarization; inhibition, % at 2.79 µM; 370,000 compounds, 1.3% hits;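 active means inhibition above about 21% made by adding two undisclosed values, limit read from the data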
Target sequence (Q99873 whole entry, looked up): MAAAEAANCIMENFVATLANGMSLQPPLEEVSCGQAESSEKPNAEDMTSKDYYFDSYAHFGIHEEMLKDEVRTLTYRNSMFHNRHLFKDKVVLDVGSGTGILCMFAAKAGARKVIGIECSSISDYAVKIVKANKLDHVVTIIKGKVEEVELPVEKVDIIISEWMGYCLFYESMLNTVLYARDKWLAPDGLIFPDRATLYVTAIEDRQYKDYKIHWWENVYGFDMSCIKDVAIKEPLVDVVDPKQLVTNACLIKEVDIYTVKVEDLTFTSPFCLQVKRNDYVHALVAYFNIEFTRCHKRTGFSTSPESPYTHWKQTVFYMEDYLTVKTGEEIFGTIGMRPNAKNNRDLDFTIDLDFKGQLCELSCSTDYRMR
rCAG binder conf: r(CAG) RNA repeat binding, confirmation. shares compounds with rCAG binder. TO-PRO-1 dye displacement fluorescence. inhibition, % at 3 µM. 4,300 compounds, 70% hits;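 active means inhibition above a per-plate cutoff, the mean inhibition of sample wells plus 3 SD, cut at about 35% in these data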;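 further: loss of TO-PRO-1 fluorescence as compound displaces dye from 1x1 AA loop RNA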
DNA CAG counter: counter-screen for rCAG RNA binders: DNA CAG dye complex inhibitors. inhibition, % at 3 µM. shares compounds with rCAG binder. 4,300 compounds, 94% hits. d(CAG) DNA oligo TO-PRO-1 dye displacement, fluorescence;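 active means inhibition above its plate's cutoff, the mean test-well inhibition plus 3 SD, cut at about 4.8% in these data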;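 further: hits displace the dye from DNA and so lower well fluorescence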
dCAG dye DR: disrupts DNA CAG TO-PRO-1 complex in dose response | IC50, µM | shares compounds with rCAG binder | 250 compounds, 20% hits | DNA CAG/GTC duplex TO-PRO-1 dye displacement fluorescence; in the data active means IC50 below about 10 µM
Each line names hits and unclear results; the compound was inactive in the other large screens (follow-up assays come after a bar, where shown).

Cc1ccc(OCC(=O)Nc2nnc(S(=O)(=O)N3CCC(C)CC3)s2)cc1	rCAG binder 41.6 | rCAG binder conf 53.1 | DNA CAG counter 22.6
CCOc1ccc([C@@H]2CC=C(C(=O)O)[C@H](c3cccc(Cl)c3)N2S(=O)(=O)c2ccc(C)cc2)cc1	rCAG binder 69.3 | rCAG binder conf 70.5 | DNA CAG counter 33.2 | dCAG dye DR inactive
Nc1nnc(CC(=O)N/N=C/c2cccc([N+](=O)[O-])c2)s1	none
CCN(CC)C(=O)CC[C@H]1CC[C@]2(CCCN(C(=O)c3ccno3)C2)O1	none (no result: HTRA1 inh, TCR-CD3 inh)
COc1ccc2nc(N/C(=N/S(=O)(=O)c3cccs3)c3ccccc3Cl)sc2c1	rCAG binder 48 | rCAG binder conf 41 | DNA CAG counter 13
COc1ccc(-n2c(NC(=O)c3ccco3)c(C#N)c3nc4ccccc4nc32)cc1	rCAG binder 53 | rCAG binder conf 43 | DNA CAG counter 13
O=C(Nc1ccc(OC(F)(F)F)cc1)Nc1c(-c2ccc(C(F)(F)F)cc2)nc2ncccn12	none (no result: HTRA1 inh, TCR-CD3 inh)
O=C(O)C(Oc1ccc2c(-c3ccccc3)cc(=O)oc2c1)c1ccccc1 (stereo unspecified)	none
CC(C)N1CCCCC(NC(=O)c2ccc(Cl)cc2Cl)C1=O (stereo unspecified)	none (no result: HTRA1 inh, TCR-CD3 inh)
O=S1(=O)c2c(cccc2N2CCC[C@H]2CO)O[C@@H]2CCN1C2	none (no result: HTRA1 inh, TCR-CD3 inh)
C/C(=N\Nc1c(Cl)c(Cl)nc(C(=O)O)c1Cl)c1ccc(O)cc1	rCAG binder 39.5 | rCAG binder conf inactive | DNA CAG counter 4.5
Cc1cccc(N2CCN(C(=O)c3cc(S(=O)(=O)N(C)C)ccc3Cl)CC2)c1C	none (no result: rCAG binder, HTRA1 inh, TCR-CD3 inh)
CCCCCCCCCCCC(=O)c1c(O)cccc1O	rCAG binder 41 | rCAG binder conf 39 | DNA CAG counter 23
O=S1(=O)c2c(NCc3ccco3)cccc2Oc2ccccc2CN1Cc1cn(Cc2ccc(F)cc2)nn1	none (no result: HTRA1 inh, TCR-CD3 inh)
CCOC(=O)[C@]12CCCC=C1N(Cc1ccc(OC)cc1)C(=O)[C@@H]2CC(=O)NCCCOC	none (no result: HTRA1 inh, TCR-CD3 inh)
Cc1ccc(C2=Nn3c(COc4ccc(Cl)cc4)nnc3SC2CC(=O)O)cc1 (stereo unspecified)	rCAG binder 47.1 | rCAG binder conf 41.5 | DNA CAG counter 10.5
N/C(=N\N=C\c1cccs1)SC1CC(=O)N(c2ccc(Br)cc2)C1=O (stereo unspecified)	rCAG binder 38.2 | rCAG binder conf 70.4 | DNA CAG counter 24.8 | dCAG dye DR inactive
CCCn1nc(C(=O)Nc2ccc(S(=O)(=O)Nc3nccs3)cc2)c2ccccc2c1=O	rCAG binder 65 | rCAG binder conf 56 | DNA CAG counter 23
COC(=O)[C@H](C(C)C)N(CCCc1cn(CC2CCCCC2)nn1)S(=O)(=O)c1ccccc1Br	none (no result: HTRA1 inh, TCR-CD3 inh)
COc1ccc(CCNC(=O)c2cc3ccccn3n2)cc1	none (no result: HTRA1 inh, TCR-CD3 inh)
CCOc1cc(/C=N/N=C(N)N)ccc1OCc1ccc(Cl)cc1	none
COC(=O)[C@]12C[C@H](CC(=O)NCc3ccccc3)C(=O)N(Cc3ccco3)C1=C[C@H](COCc1ccccc1)O[C@@H]2C	none (no result: HTRA1 inh, TCR-CD3 inh)
CCOC(=O)C1=C(C)N=c2s/c(=C\c3ccc(OCC(=O)O)c(OC)c3)c(=O)n2C1c1ccc(OC)cc1 (stereo unspecified)	rCAG binder 54.2, PRMT1 inh 31.9 | rCAG binder conf 74.8 | DNA CAG counter 37.5
C/C(CC(=O)Nc1ccc(Cl)c(C(F)(F)F)c1)=N\NC(=O)c1ccccc1O	rCAG binder 53.1 | rCAG binder conf inactive | DNA CAG counter inactive
Cc1noc(NS(=O)(=O)c2ccc(N/C=C\C(=O)c3ccc4c(c3)OCO4)cc2)c1C	rCAG binder 43.5 | rCAG binder conf 43.1 | DNA CAG counter 14.1
Cc1nc2c(C(=O)NCCc3ccccc3Cl)c[nH]n2c(=O)c1Cl	rCAG binder 71 | rCAG binder conf 74 | DNA CAG counter 33 | dCAG dye DR 4.5
Cc1ccc(P(=O)(CO)c2ccc(C)cc2)cc1	none
C[C@@H]1CN([C@@H](C)CO)S(=O)(=O)c2ccc(/C=C/c3ccccc3)cc2O[C@@H]1CN(C)Cc1ccc(C(=O)O)cc1	rCAG binder 60 | rCAG binder conf 66 | DNA CAG counter 25
C=CCn1c(-c2ccccc2)nc(=S)c2c1CC(C)(C)OC2	none
COc1cc(C2c3c([nH]c(=O)[nH]c3=O)Nc3ccc4ccccc4c32)cc(OC)c1OC (stereo unspecified)	rCAG binder 42.4 | rCAG binder conf inactive | DNA CAG counter 10.2
Cc1ccc(NC(=S)NNC(=O)c2ccc(N3CCOCC3)c([N+](=O)[O-])c2)cc1C	rCAG binder 58.1 | rCAG binder conf 60.9 | DNA CAG counter 25.8
O=C1C(=Cc2cn(-c3ccccc3)nc2-c2ccc(OCc3ccccc3F)cc2)SC(=S)N1CCS(=O)(=O)O	rCAG binder 71.8 (no result: HTRA1 inh) | rCAG binder conf 65.5 | DNA CAG counter 44.8
CCN(CC)S(=O)(=O)c1cccc2cccnc12	none
CC(C)(C)c1ccc(CC(=O)N2CCC2(C)C(=O)NS(=O)(=O)c2ccc(Cl)cc2)cc1 (stereo unspecified)	rCAG binder 37 (no result: HTRA1 inh) | rCAG binder conf 52 | DNA CAG counter 17
O=[N+]([O-])c1ccccc1S(=O)(=O)Nc1ccc(-c2ccc(N3CCCC3)nn2)cc1	rCAG binder 37.0 | rCAG binder conf 38.3 | DNA CAG counter 15.9
CCOC(=O)N1CCC2(CC1)C(C#N)=C(N)Oc1c2c(C)nn1-c1cccc(Cl)c1	rCAG binder 36 | rCAG binder conf inactive | DNA CAG counter 16
COc1ccc(/C=C2/CN(Cc3ccc(OC)cc3OC)C3=N[C@H](c4ccccc4)CC(=O)N32)cc1	none (no result: HTRA1 inh, TCR-CD3 inh)
CCN(c1ccccc1)S(=O)(=O)c1cc(NC(=O)C2CC2)ccc1Cl	none
C=CCn1c(COc2ccc(C)cc2)nnc1SCC(=O)Nc1cc(Cl)cc(Cl)c1	none (no result: HTRA1 inh, TCR-CD3 inh)
Oc1ccc(/C=C/c2ccc3cccc(O)c3n2)cc1Br	rCAG binder 50.4 | rCAG binder conf inactive | DNA CAG counter 14.0
CC(C)C[C@H]1COc2cc(Br)ccc2S(=O)(=O)N1Cc1cn(Cc2ccco2)nn1	none (no result: HTRA1 inh, TCR-CD3 inh)
O=C(O)CC/C(=C\c1ccc(N2CCOCC2)c([N+](=O)[O-])c1)c1nc2ccccc2s1	rCAG binder 48 | rCAG binder conf 66 | DNA CAG counter 25
NC(=S)N/N=C/c1ccccc1	none
